Test results as given in PubChem BioAssay.
A number with no mark means an inactive call. Results filed as inconclusive are left out. Active and inactive are the calls of the source.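 How the source made its calls, unless noted: active means cell viability at or below a set limit in both duplicate runs, the limit being the all-compound median minus 4 SD (cut at about 23% in these data, passing the limit was not always enough); inconclusive means no clear call, values can overlap the other calls; inactive means the rest.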

Legend:
[1] = OD615 S. cerevisiae growth inhibition, permissive medium, pilot counter-assay, permissive growth control for S. cerevisiae lifespan shortening project (AID 705;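 active means growth inhibition above 25% in both replicates, a cutoff set 3 SD above the mean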); settings: OD615, 24 h, at 10 µM, hits give high values
How it was run: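 Test system: Saccharomyces cerevisiae strain carrying genetically modified DeaD replicative-lifespan system; buffer or medium: SC raffinose/galactose permissive medium; dosing: one dose 10 µM, DMSO 0.25% final; times: 24 h exposure, 30 °C; measured by: OD at 615 nm; read-out basis: growth inhibition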

[2] = Restrictive medium S. cerevisiae growth inhibition, OD615, pilot screen of yeast lifespan reduction project, restrictive growth control (AID 706;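 active means growth inhibition above a set limit, 3 SD over mean compound inhibition, in both replicates, cut at about 43% in these data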;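 further: modified DeaD lifespan yeast strain shifted to restrictive glucose medium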); settings: OD615, 48 h, at 10 µM, hits give high values
How it was run: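 material = engineered S. cerevisiae DeaD strain | buffer or medium = glucose-based CSMM-D restrictive medium | dosing = one concentration, 10 µM final, 0.25% DMSO | schedule = 4 h pre-growth plus 48 h compound exposure, 30 °C | detection = OD615 absorbance reading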

[3] = viability gain of MRP-1-high H69AR cells under doxorubicin, pilot screen, MRP-1 activator project, CellTiter-Glo, duplicate (AID 807;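 active means viability increase at or above a cutoff of the median across tested compounds plus 3 SD, cut at about 8.5% in these data, passing the limit was not always enough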;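 further: compound pretreatment 18-22 h then 72 h combined with doxorubicin; 0% = doxorubicin alone and 100% = vehicle without doxorubicin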); settings: H69AR viability with doxorubicin, CellTiter-Glo luminescence; at 10 µM; hits give high values
[4] = growth suppression of beta-catenin knockout HCT116, pilot screen, human colon tumor cells (AID 823); settings: CellTiter-Glo, 60 h, at 10 µM, hits give low values;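 further: 0% = wells killed by 20 µM Hyamine and 100% = untreated DMSO cell wells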
[5] = growth suppression of PTEN-deleted HCT116, pilot screen, cell-based, HCT116 clonal line, CellTiter-Glo (AID 824;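 active means viability at or below 27.92% in each of two runs, the all-compound median minus 4 SD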;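 further: 0% = 20 µM Hyamine control and 100% = vehicle cell control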); settings: 60 h, at 10 µM, hits give low values
[6] = inhibitors of the yeast RAM network, pilot screen, dse1pr::URA3 reporter, 5-FOA selection (AID 869;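 active means inhibition over a set limit, the all-compound mean plus 3 SD, in both replicate runs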;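 further: 0% = DMSO wells with no growth and 100% = 10 µM 1-NA-PP1 with full growth; RAM network block rescues cells from 5-FOA so hits raise OD615 growth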); settings: S. cerevisiae dse1pr::URA3 5-FOA growth, OD615, 2 d; at 10 µM; hits give high values; strain carries analog-sensitive mutant Cbk1 kinase
[7] = RAM signaling pathway blockade in yeast – S. cerevisiae, Pdr1DBD-CYC8 efflux-inhibited sensitized strain, primary screen (AID 1298;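 active means RAM network inhibition above 8.4% in each of two replicates, 3 SD over the compound average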;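 further: 0% = DMSO untreated cells without growth and 100% = 10 µM 1-NA-PP1 full growth; higher means more yeast growth rescued from 5-FOA killing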); settings: S. cerevisiae cbk1-as DSE1-URA3 strain, 5-FOA growth OD615, 2 d; at 50 µM; hits give high values

Row | Structure (SMILES) | growth inhibition [1] [%] | growth inhibition [2] | viability increase [3] | viability [4] [%] | viability [5] [%] | inhibition [6] [%] | RAM network inhibition [7] [%]
1 | COC(=O)c1c(-c2cccc(OC)c2)csc1N | -8.46 | 1.4% | -4.63% | 103 | 100 | 1.37 | 0.9
2 | CCOCCOC(=O)C1=C(C)NC2=C(C(=O)CC(c3cccs3)C2)C1c1ccsc1 (configuration not stated) | -1.18 | 2.17% | -1.94% | 93.5 | 89.2 | 2.27 | 6.89
3 | CC(CCc1ccco1)NC(=O)Cn1nc(Cc2ccncc2)c2ccccc2c1=O (configuration not stated) | -0.065 | 3.82% | -4.14% | 89.4 | 92.7 | 2.26 | 1.95
4 | COc1ccc(NC(=O)C2CCCNC2)cc1OCC(C)C (configuration not stated) | -15.2 | -19.2% | -1.5% | 98.4 | 97 | 1.75 | 2.92
5 | CN(CC(=O)NC1CCCc2ccccc21)S(=O)(=O)c1ccc2c(c1)c(=O)n(C)c(=O)n2C (configuration not stated) | -9.17 | -10.7% | -3.54% | 95.3 | 94 | 2.24 | 1.42
6 | O=C(Cn1ncc2c(=O)oc3ccccc3c21)NCCN1CCN(c2ccccc2F)CC1 | 1.82 | -16.2% | -0.78% | 92.8 | 91.5 | 0.705 | 1.34
7 | CC1CN(C(c2cccs2)c2sc3ncnn3c2O)CC(C)O1 (configuration not stated) | -15 | -4.9% | 0.14% | 101 | 97.8 | 2.26 | 4.47
8 | COc1ccc(C2C(C(=O)N3CC(C)CC(C)C3)c3ccccc3C(=O)N2C)cc1 (configuration not stated) | -10.8 | -4.94% | -1.09% | 96.7 | 93 | 0.305 | 0.47
9 | CC(=O)c1ccc(OCC(O)CN2CCOCC2)cc1 (configuration not stated) | -11.4 | 10.1% | 0.28% | 103 | 90.7 | 2.42 | 0.84
10 | CCC(=O)NCCn1c(C)cc2ccccc21 | 8.84 | 11.4% | -0.96% | 104 | 92 | 1.91 | -0.46
11 | O=C(Nc1ccccc1)N(CCCN1CCOCC1)Cc1cccs1 | -1.32 | 9.1% | -3.05% | 96.3 | 93.9 | 2.5 | 0.88
12 | COc1ccc(-n2nnc3c(=O)n(CC(=O)N4CCC(Cc5ccccc5)CC4)cnc32)cc1 | 0.065 | -3.95% | -1.03% | 80.2 | 80.3 | 2.54 | 5.24
13 | Cc1ccnc(SCCn2c(N3CCCCC3)nc3c2c(=O)[nH]c(=O)n3C)n1 | -8.7 | -5.05% | 0.17% | 101 | 107 | 1.52 | 2.14
14 | COc1ccc2c(Cl)c(C(=O)NC3CCS(=O)(=O)C3)sc2c1 (configuration not stated) | 1.61 | -6.69% | 2.14% | 93.3 | 99.3 | 1.92 | 1.43
15 | COc1ccc(-c2nnc3ccc(SCC(=O)N4CCOCC4)nn23)cc1 | 3.68 | 30.1% | -2.73% | 99.6 | 105 | 0.96 | 0.73
16 | CCOC(=O)c1ccc(NC(=O)CN2C(=O)CSC2=O)cc1 | -1.29 | -0.27% | 1.63% | 95.7 | 103 | 3.08 | 4.03
17 | CN1CCN(Cc2c(O)ccc3c(=O)c(Oc4ccccc4Cl)c(C(F)(F)F)oc23)CC1 | -4.67 | 12.6% | -0.67% | 98 | 96.7 | 0.13 | 1.25
18 | O=C(O)CSc1cccc2cccnc12 | 15.6 | 44.6% (active) | -0.24% | 96.5 | 102 | 1.17 | 1.05

Row | Structure (SMILES) | growth inhibition [1] [%] | growth inhibition [2] | viability increase [3] | viability [4] [%] | viability [5] [%] | inhibition [6] [%] | RAM network inhibition [7] [%]
19 | COC(=O)CN(c1ccccc1)S(=O)(=O)c1ccccc1 | -15.8 | -2.47% | -0.03% | 101 | 99.8 | 1.01 | 0.88
20 | COc1ccc(-c2cc3ccccc3n2CC(O)CN2CCN(CCO)CC2)cc1 (configuration not stated) | -6.33 | -2.77% | -3.91% | 80.3 | 86 | 0.72 | 4.23
21 | CC1(C)CC(=O)c2sc(NC(=O)C3CC3)nc2C1 | -1.12 | -10.6% | 1.37% | 104 | 106 | 1.47 | 1.56
22 | CCc1nnc(NC(=O)C2CCCCC2)s1 | 5.8 | 14.7% | 1.12% | 109 | 106 | 0.455 | 1.04
23 | CCOc1ccc(C2CC(c3ccccc3C)n3ncnc3N2)cc1 (configuration not stated) | -6.31 | 13.4% | -1.48% | 87.3 | 77.4 | 1.83 | -1.78
24 | Cc1ccc(S(=O)(=O)/N=C(/Nc2nc(C)cc(C)n2)N2CCOCC2)cc1 | -0.825 | -15.5% | -3.21% | 98.7 | 97.4 | 1.6 | 4.96
25 | Oc1c(C(c2cccs2)N2CCN(c3ccccc3)CC2)sc2ncnn12 (configuration not stated) | -13.2 | -5.4% | 12.3% (active) | 90.9 | 89.5 | 1.53 | 1.45
26 | CC1=CCC2C(=O)N(c3ccc(C)c(Br)c3)C(=O)C2C1 (configuration not stated) | 5.96 | -0.835% | 0.55% | 99.5 | 95.4 | 0.08 | 0
27 | O=C(Cc1ccc2c(c1)OCCO2)c1c(O)cc(O)cc1O | -12.3 | -4.45% | -1.79% | 96.1 | 94 | 3.34 | 6.58
28 | CCCC(=O)C1=C(O)C(C(=O)OC)C(C)(C)CC1=N (configuration not stated) | 1.4 | -3.15% | -0.38% | 100 | 101 | 1.01 | -0.57
29 | CC1CCCCC1NC(=O)C1CCN(C(=O)c2sccc2-n2cccc2)CC1 (configuration not stated) | -4.95 | -6.6% | -1.22% | 105 | 94.8 | 2.28 | 4.86
30 | CC(=O)Nc1ccccc1NC(=O)C(F)(F)F | -14.2 | -5% | -1.16% | 101 | 108 | 1.51 | 0.88
31 | N#Cc1nc(-c2ccccc2F)oc1NCCN1CCOCC1 | -19.2 | -36.8% | -1.89% | 104 | 95 | 1.17 | 0.32
32 | COC(=O)c1ccc(NC(=O)CSc2nnc(-c3ccncc3)n2N)cc1 | -4.88 | -14.8% | -1.74% | 95.7 | 97.4 | 0.805 | 0.26
33 | COc1ccccc1OCCC(=O)OCC(=O)NC(=O)NC(C)(C)C | -2.01 | -17.1% | -1.52% | 85.7 | 84.3 | 2.56 | 0.79
34 | CCOc1ccc(N(CC(=O)NCCSc2ccccn2)S(C)(=O)=O)cc1 | 0.64 | 2.82% | -3.63% | 97.8 | 95.3 | 0.35 | 3.38
35 | CC(=O)c1sc2ccccc2c1OC(=O)c1ccco1 | -9.99 | -11.4% | -4.46% | 83 | 85.3 | 0.39 | 1.97
36 | CCc1ccc(C2CC(=O)N3CN(c4ccccc4)CSC3=C2C#N)cc1 (configuration not stated) | 3.98 | 21.7% | -3.73% | 101 | 90.6 | 1.68 | -0.78
